Results from article PMC2582146 (Biochemistry, 2008).
No end group written: not given here.

Tests used:
[1] = biological target: full-length CAL (Homo sapiens, UniProt Q9HD26); assay: Fluorescence polarization direct binding, full-length CAL; settings: 30 nM reporter titrated with full-length CAL
In short: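 Direct titration: full-length CAL pre-incubated 10–30 min at room temperature in FP buffer (storage buffer 25 mM Tris pH 8.5, 150 mM NaCl, 0.02% NaN3, 0.1 mM ATP, plus 0.1 mg/mL bovine IgG, 0.5 mM Thesit) containing fluorescent peptide. Serially diluted into the same buffer, then 10 min incubation and 15 min equilibration at 24 °C. Polarization read at ex 485/em 525 nm.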

[2] = biological target: T1, CAL PDZ domain (CALP) (Homo sapiens, UniProt Q9HD26); assay: Fluorescence polarization competition binding, CALP with F*C-SSR5_10 reporter
In short: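 Competition FP using fluorescein-5-maleimide-labelled Cys-peptide reporter in FP buffer: storage buffer (25 mM Tris pH 8.5, 150 mM NaCl, 0.02% NaN3, 0.1 mM TCEP or 1 mM DTT) plus 0.1 mg/mL bovine IgG and 0.5 mM Thesit. Unlabelled Cys-peptides titrated into reporter–protein mix, 15 min at 24 °C. Ex 485/em 525 nm. Ki fit with free protein from exact cubic solution, using known reporter Kd.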

[3] = biological target: T1, CAL PDZ domain (CALP); assay: Fluorescence polarization competition binding, CALP with F*C-GBG4_10 reporter
[4] = biological target: T2, NHERF1 PDZ2 domain (N1P2) (Homo sapiens, UniProt O14745); assay: Fluorescence polarization direct binding, NHERF1 PDZ2; settings: titration with increasing N1P2
T2 sequence (O14745 132-299): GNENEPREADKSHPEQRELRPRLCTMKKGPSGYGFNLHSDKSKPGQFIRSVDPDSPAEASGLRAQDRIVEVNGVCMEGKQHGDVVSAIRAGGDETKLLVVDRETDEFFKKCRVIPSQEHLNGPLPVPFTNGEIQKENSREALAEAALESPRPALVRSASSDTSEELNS

[5] = biological target: T3, NHERF1 PDZ1 domain (N1P1) (Homo sapiens, UniProt O14745); assay: Fluorescence polarization direct binding, NHERF1 PDZ1; settings: titration with increasing N1P1
T3 sequence (O14745 1-139): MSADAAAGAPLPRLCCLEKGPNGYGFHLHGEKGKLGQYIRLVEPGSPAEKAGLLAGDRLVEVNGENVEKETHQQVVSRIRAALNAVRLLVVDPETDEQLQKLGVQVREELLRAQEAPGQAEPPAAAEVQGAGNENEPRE

## CC(C)C[C@H](NC(=O)[C@H](CCCNC(=N)N)NC(=O)[C@@H](NC(=O)[C@H](CC(=O)O)NC(=O)[C@H](CCC(N)=O)NC(=O)[C@@H](NC(=O)[C@H](CCC(=O)O)NC(=O)[C@H](CCC(=O)O)NC(=O)[C@H](CCC(=O)O)NC(=O)[C@@H](NC(=O)c1ccc2c(c1)C(=O)OC21c2ccc(O)cc2Oc2cc(O)ccc21)[C@@H](C)O)C(C)C)[C@@H](C)O)C(=O)O [F*-CFTR10]
[1]
  interaction in FP titration: too weak to be fit

## CREKKFFSTIL [C-GBG4_10]
[2]
  Ki: 63 ± 15 µM
[3]
  Ki: 109 ± 12 µM

## F*C-SCR6: fluorescent reporter peptide with a scrambled sequence (C(fluorescein‑5‑maleimide)QVTLDR)
[4]
  FP shift of reporter: neither domain caused an FP shift
[5]
  FP shift of reporter: neither domain caused an FP shift
